A selection: hits, their analogues and other compounds. The true share with any hit is near 1.9%.
SUMO1-SIM PPI – modulators of SUMO1 protein-protein interactions, primary screen, biochemical, uHTS; actives 0.33% (n = 360,000); inhibition, % at 20 µM; AID 602429, 2012; SUMO1 binding to a labelled peptide, TR-FRET, 1 h; in the data active means inhibition above about 37%
Target sequence (P63165 whole entry, looked up): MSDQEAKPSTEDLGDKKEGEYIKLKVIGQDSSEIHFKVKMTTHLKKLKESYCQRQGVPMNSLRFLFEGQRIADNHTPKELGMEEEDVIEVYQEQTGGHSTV
Scp-1 inhibitor – Scp-1 phosphatase inhibitors, primary screen, biochemical, colorimetric, uHTS | Recombinant Scp1, phosphopeptide, malachite green phosphate absorbance | inhibition, % at 20 µM | Carboxy-terminal domain RNA polymerase II polypeptide A small phosphatase 1 (Homo … | actives 0.88% (n = 340,000) | AID 493091, 2011;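 active means inhibition above about 50% at 20 µM, limit read from the data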
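System: truncated SCP-1 phosphatase (76-261aa); medium: Tris acetate buffer pH 5.5 with MgCl2 and Tween-20; incubation: 45 min room-temperature reaction, 5 min colour, 30 min stabiliser; compound: single 20 µM dose, 1% DMSO; reagent: Phosphorylated 17-residue peptide substrate; read-out: % inhibition at 20 µM; technique: colorimetric free-phosphate detection, absorbance 630 nm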
STEP block – STEP phosphatase inhibitors, primary screen, biochemical, fluorescence intensity, uHTS | Tyrosine-protein phosphatase non-receptor type 5 (Homo sapiens), P54829 | recombinant STEP, OMFP fluorogenic substrate | actives 0.25% (n = 360,000) | inhibition, % at 20 µM;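 active means inhibition at 20 µM, scaled per plate between control wells, above about 37%, limit read from the data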
Target sequence (P54829 whole entry, looked up): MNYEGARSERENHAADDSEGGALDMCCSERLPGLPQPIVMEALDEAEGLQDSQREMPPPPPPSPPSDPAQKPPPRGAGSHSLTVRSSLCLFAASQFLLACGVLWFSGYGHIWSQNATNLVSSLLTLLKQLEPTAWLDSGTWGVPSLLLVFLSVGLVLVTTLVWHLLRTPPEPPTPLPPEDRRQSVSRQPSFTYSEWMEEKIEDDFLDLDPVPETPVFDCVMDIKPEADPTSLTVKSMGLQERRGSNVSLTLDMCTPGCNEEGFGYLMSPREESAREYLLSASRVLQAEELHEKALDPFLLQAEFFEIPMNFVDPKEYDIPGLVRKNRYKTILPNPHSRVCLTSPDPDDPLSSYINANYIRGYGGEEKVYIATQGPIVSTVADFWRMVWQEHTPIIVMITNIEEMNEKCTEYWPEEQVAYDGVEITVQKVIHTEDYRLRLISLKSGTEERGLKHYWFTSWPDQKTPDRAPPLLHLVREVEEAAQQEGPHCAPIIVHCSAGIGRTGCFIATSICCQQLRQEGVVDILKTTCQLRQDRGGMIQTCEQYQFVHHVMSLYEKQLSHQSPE
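Material: STEP (striatal-enriched tyrosine phosphatase) enzyme, cell-free | Medium: 50 mM Bis-Tris pH 6.0 with 2.5 mM DTT and 0.005% Tween 20 | Read-out: Percent inhibition scaled to no-enzyme and uninhibited-enzyme controls, plate-pattern corrected | Signal: Fluorescence read at 480 nm ex / 540 nm em | Times: 20 min reaction, room temperature, in the dark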
CSN inh – inhibitors of CSN-mediated cullin deneddylation, primary screen, biochemical, fluorescence polarization, uHTS; COP9 signalosome complex subunit 5 (Homo sapiens), Q92905; Purified CSN, SCF-Nedd8-OG deneddylation; inhibition, % at 12.5 µM; actives 0.38% (n = 360,000);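 active means pattern-corrected inhibition above about 35%, with an unprinted fluorescence ratio check between 0.5 and 1.5, limit read from the data, passing the limit was not always enough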
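test system = HEK293T-derived human Csn5 enzyme | amount = 0.24 nM Csn5 enzyme, final concentration | medium = Tris/NaCl/DTT buffer, pH 7.5 | schedule = 90 min reaction at room temperature | signal = FP | evaluation = inhibition of Csn5 cleavage, % | compound dosing = single dose of 12.5 µM compound with 0.25% DMSO | probe or stimulus = 10 nM SCFSkp2-Nedd8OG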
DNMT1 inh – human DNMT1 methyltransferase inhibitors, primary screen, biochemical, molecular beacon, fluorescence, HinP1I cleavage, uHTS; actives 0.83% (n = 360,000); inhibition (reported as % activation of signal), % at 10 µM; AID 588458, 2011; DNA (cytosine-5)-methyltransferase 1 (Homo sapiens), P26358; in the data active means inhibition above about 50%
LMPTP inh – LMPTP phosphatase inhibitors, primary screen, biochemical, fluorescence intensity, uHTS | actives 0.22% (n = 360,000) | Low molecular weight phosphotyrosine protein phosphatase (Homo sapiens), P24666 | AID 651560, 2012 | inhibition, % at 20 µM | recombinant LMPTP-A, OMFP fluorogenic substrate;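 active means compounds that cut the enzyme signal by at least half of the control window in the single-dose screen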
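Test system: LMPTP-A, protein tyrosine phosphatase of low molecular weight; Input: 0.625 nM enzyme; Incubation: 50 min dark incubation at room temperature; Signal: endpoint fluorescence intensity from OMFP dephosphorylation; Read-out basis: % inhibition versus control wells.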
Scp-1 conf – Scp-1 phosphatase inhibitors, retest, confirmation, biochemical, colorimetric, single concentration | shares compounds with Scp-1 inhibitor | recombinant SCP-1 catalytic domain, phosphate release, malachite green absorbance | inhibition, % at 20 µM | actives 61% (n = 2,500) | AID 540281, 2011
Scp-1 MG ctr – colorimetric readout interference by compounds, confirmation, artefact control for Scp-1 inhibitor project, biochemical, single concentration. shares compounds with Scp-1 inhibitor. Colorimetric interference counterscreen, malachite green absorbance 630 nm. apparent inhibition (interference), % at 20 µM. 2,500 tested, under 10 active. AID 540313, 2011;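 further: compounds added after enzyme reaction finished so only phosphate colour detection is probed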
Scp1 DSF – Scp-1 binding by thermal shift, confirmation, orthogonal assay for Scp-1 inhibitor project, biophysical, differential scanning fluorimetry; shares compounds with Scp-1 inhibitor; Recombinant SCP1, Sypro Orange thermal shift Tm; thermal shift relative to vanadate control, % at 40 µM; actives 25% (n = 1,500); AID 540329, 2011;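 active means substances whose mean melting-temperature shift, as a percentage of the reference inhibitor's shift, reaches about 5.3%, limit read from the data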
Of the large screens only hits and unclear results are named; the others gave an inactive call (follow-up assays come after a bar, where shown).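 How the source made its calls, unless noted: active means inhibition of at least 30% at 20 µM; inactive means the rest.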

CSCC[C@H](NC(=O)c1cccc(S(=O)(=O)N2CCCCC2)c1)c1nc2ccccc2[nH]1	Scp-1 inhibitor 59 | Scp-1 conf inactive | Scp-1 MG ctr inactive
Cc1cc(Br)ccc1NC(=O)CN(C)C(=O)Cn1c(=O)cnc2ccccc21	Scp-1 inhibitor 96 | Scp-1 conf 89 | Scp-1 MG ctr inactive | Scp1 DSF inactive
CSc1ncc(CN2CCc3c([nH]c4ccccc34)C2c2cccc(O)c2)cn1 (stereo not drawn)	none
O=C(Nc1ccc(Br)cn1)c1coc(=O)c(Br)c1	Scp-1 inhibitor 69 | Scp-1 conf inactive | Scp-1 MG ctr inactive
O=C(O)CCN1C(=O)c2ccc(NC(=O)C(c3ccccc3)c3ccccc3)cc2C1=O	Scp-1 inhibitor 67 | Scp-1 conf inactive | Scp-1 MG ctr inactive
CC(C)(C)c1ccc(CC(=O)N2CCC2(C)C(=O)N2CCCCC2)cc1 (stereo not drawn)	none (no result: Scp-1 inhibitor)
C=CCn1cnc2c(c1=O)c1nc3ccccc3nc1n2/N=C/c1cccc(OC)c1OC	Scp-1 inhibitor 96, CSN inh 59 | Scp-1 conf 62 | Scp-1 MG ctr inactive | Scp1 DSF inactive
O=C1C(=O)N(CCCn2ccnc2)C(c2ccc([N+](=O)[O-])cc2)/C1=C(\O)c1ccc2c(c1)OCCO2 (stereo not drawn)	none
COc1ccccc1N1CCN(C(=O)c2cc3c(s2)CCC3)CC1	Scp-1 inhibitor 85 | Scp-1 conf inactive | Scp-1 MG ctr inactive
CCOc1ccc(C(=O)CCCC(=O)c2ccc(OCC)cc2)cc1	Scp-1 inhibitor 77 | Scp-1 conf inactive | Scp-1 MG ctr inactive
Cc1cc(Cl)ccc1OCC(=O)OC(C)C(=O)N(C)C (stereo not drawn)	Scp-1 inhibitor 55 | Scp-1 conf 46 | Scp-1 MG ctr inactive | Scp1 DSF inactive
O=C(COC(=O)CNC(=O)c1ccccc1)NCc1ccc2c(c1)OCO2	Scp-1 inhibitor 67 | Scp-1 conf inactive | Scp-1 MG ctr inactive
COc1ccc(C(CNC(=O)c2ccc(NS(=O)(=O)c3ccc(F)cc3)cc2)N2CCOCC2)cc1 (stereo not drawn)	none
COc1ccc(NC(=O)CCC(=O)N(Cc2ccc(OC)c(OC)c2)c2nccs2)c(OC)c1	none
c1ccc2c(N3CCCCC3)nc(N3CCCCC3)nc2c1	none
Cc1ccccc1NC(=O)NC1(C(=O)N2CCOCC2)CCCCC1	none
C=C1CN(Cc2ccccc2)S(=O)(=O)c2ccccc21	Scp-1 inhibitor 95 | Scp-1 conf 68 | Scp-1 MG ctr inactive | Scp1 DSF inactive
O=C1/C(=C\c2ccc(O)cc2)SC(=S)N1c1cccnc1	Scp-1 inhibitor 98 | Scp-1 conf inactive | Scp-1 MG ctr inactive
Cn1nnnc1SCC1=C(C(=O)O)N2C(=O)C(NC(=O)C3CC3c3ccccc3)C2SC1 (stereo not drawn)	Scp-1 inhibitor 59 | Scp-1 conf 70 | Scp-1 MG ctr inactive | Scp1 DSF inactive
Cc1ccc(C)c(NC(=O)CSc2ncnc3nc[nH]c23)c1	Scp-1 inhibitor 58 | Scp-1 conf inactive | Scp-1 MG ctr inactive
O=C(CNC(=O)c1ccc(Cl)cc1)N/N=C/C=C/c1ccccc1	Scp-1 inhibitor 84 | Scp-1 conf inactive | Scp-1 MG ctr inactive
Cc1ccc(F)c(S(=O)(=O)NC(=O)C2(C)CCN2C(=O)Cc2ccsc2)c1 (stereo not drawn)	none (no result: Scp-1 inhibitor)
Cc1ccn2c(=O)nc(SCC(=O)NCc3ccccc3Cl)nc2c1	none | Scp-1 conf 57 | Scp-1 MG ctr inactive | Scp1 DSF inactive
CCC1=Nc2cc(C(=O)NCCCN3CCN(C)CC3)ccc2Sc2ccccc21	none
O=C1Nc2ccc(Br)cc2C1(O)c1ccccc1 (stereo not drawn)	none
COc1ccc(-n2c(C)cc(/C=C/c3nc(O)c([N+](=O)[O-])c(=O)[nH]3)c2C)cc1	Scp-1 inhibitor 66 | Scp-1 conf 59 | Scp-1 MG ctr inactive | Scp1 DSF inactive
Cc1cc(C)c(NC(=S)N(CCc2ccncc2)C(C)C)c(C)c1	Scp-1 inhibitor 61 | Scp-1 conf inactive | Scp-1 MG ctr inactive
Cc1noc(C)c1COC(=O)Cc1ccc(Cl)c(Cl)c1	none
O=c1[nH]nnc2c1cnn2-c1ccccc1	none
C[n+]1cccc(C(=O)NCC2CCCO2)c1 (stereo not drawn)	Scp-1 inhibitor 60 | Scp-1 conf inactive | Scp-1 MG ctr inactive
COCCNC(=O)c1ccc(-n2c(SCc3ccncc3)nc3ccccc3c2=O)cc1	none
Cc1cccc(C)c1NC(=O)CN1C(=O)S/C(=C\c2cccn2C)C1=O	none
CCc1cc(C(=O)OC)c(NC(=O)CCC(=O)O)s1	Scp-1 inhibitor 62 | Scp-1 conf inactive | Scp-1 MG ctr inactive
COc1ccc(Cl)cc1S(=O)(=O)N1CCC(C(=O)NCc2ccccn2)CC1	none
COc1cccc(NC(=O)CSCc2cc(=O)n3nc(C4CC4)sc3n2)c1	none | Scp-1 conf inactive | Scp-1 MG ctr inactive
Cc1cccc(NC(=O)CN2C(=O)S/C(=C\c3cccn3-c3cccc(C(=O)O)c3)C2=O)c1	Scp-1 inhibitor 70 | Scp-1 conf 71 | Scp-1 MG ctr inactive | Scp1 DSF 11
CN(C)S(=O)(=O)c1cccc(NC(=O)COC(=O)/C=C/c2ccco2)c1	Scp-1 inhibitor 68 | Scp-1 conf 41 | Scp-1 MG ctr inactive | Scp1 DSF inactive
Cc1ccc(-c2cc(C(=O)N3CCOCC3)c3ccccc3n2)o1	none
O=C(N/N=C/c1cn(-c2cccs2)nc1-c1ccccc1)c1ccccc1O	Scp-1 inhibitor 72 | Scp-1 conf inactive | Scp-1 MG ctr inactive
O=C(Nc1nnc(-c2ccc(Cl)s2)o1)C1CC1	Scp-1 inhibitor 57 | Scp-1 conf inactive | Scp-1 MG ctr inactive
CCc1ccc(N=C2NC(=O)/C(=C/c3cc(OC)c(OC)c(OC)c3)S2)cc1	none

From PubChem BioAssay
